Screening results: PubChem, Johns Hopkins Ion Channel Center
RGS4 block: RGS4 inhibitors, primary screen, cell-based, HEK293 M3R inducible RGS4, calcium flux; Fluo-4 calcium flux; stronger effect = higher value; triggered by carbachol at its EC20; 310,000 compounds, 0.45% hits; Regulator of G-protein signaling 4 (Homo sapiens), P49798; AID 463165, 2010; B-score at 10 µM;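 active = B-score, a plate-corrected calcium signal, over three deviations above library mean, with baseline fluorescence within five deviations of library mean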;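 note: RGS4 expression induced by doxycycline in cells with stable M3 receptor; B-score is computed from the integrated fluorescence ratio over baseline after carbachol; higher B-score means a larger calcium signal and so more RGS4 inhibition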
Target sequence (P49798 whole entry, looked up): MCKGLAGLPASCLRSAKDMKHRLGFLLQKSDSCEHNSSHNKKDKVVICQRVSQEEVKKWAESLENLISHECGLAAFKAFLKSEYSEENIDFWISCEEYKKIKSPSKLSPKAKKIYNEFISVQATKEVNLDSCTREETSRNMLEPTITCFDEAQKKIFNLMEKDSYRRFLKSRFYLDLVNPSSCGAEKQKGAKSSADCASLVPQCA
MrgX1 antagonist: antagonists of human MrgX1 receptor, primary screen, HEK293 cells, Fluo-4 calcium flux; Mas-related G-protein coupled receptor member X1 (Homo sapiens), Q96LB2; BAM8-22 antagonism; stronger effect = lower value; AID 588676, 2011; 310,000 compounds, 1.3% hits; B-score at 10 µM;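 active = calcium-response B-score plate-corrected more than 3 library SD below zero, starting fluorescence within 5 deviations, no agonist response on first addition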;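 note: peak minus trough fluorescence over baseline after final BAM8-22 challenge near maximal dose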
Target sequence (Q96LB2 whole entry, looked up): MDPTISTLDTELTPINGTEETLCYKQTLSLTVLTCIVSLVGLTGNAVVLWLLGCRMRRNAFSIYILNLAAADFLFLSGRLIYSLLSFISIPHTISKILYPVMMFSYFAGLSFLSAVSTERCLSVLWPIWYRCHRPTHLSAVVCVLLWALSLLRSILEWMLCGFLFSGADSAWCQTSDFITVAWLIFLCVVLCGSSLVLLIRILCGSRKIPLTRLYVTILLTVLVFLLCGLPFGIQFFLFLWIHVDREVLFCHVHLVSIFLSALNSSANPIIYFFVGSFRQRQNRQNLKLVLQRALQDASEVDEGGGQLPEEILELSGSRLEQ
MrgX1 PAM: positive allosteric modulators of MrgX1, primary screen, HEK293 cells, Fluo-4 calcium flux; Mas-related G-protein coupled receptor member X1 (Homo sapiens), Q96LB2; FDSS; stronger effect = higher value; B-score at 10 µM; 310,000 compounds, 0.63% hits;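 active = plate-corrected calcium response at least 3 library SD above typical, normal starting fluorescence, not activating the receptor alone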;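 note: compound read alongside a low EC10 to EC30 dose of BAM8-22 agonist; peak minus trough fluorescence over baseline measured at the second addition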
RGS4 act: RGS4 potentiators or activators, primary screen, cell-based, HEK293 M3R inducible RGS4, calcium flux | 310,000 compounds, 0.92% hits | carbachol calcium flux Fluo4; stronger effect = lower value | B-score at 10 µM;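 active = B-score of the integrated calcium signal more than 4 SD below the library mean, with starting fluorescence not abnormally high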;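 note: negative B-score means reduced calcium response which marks RGS4 activation or potentiation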
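test system = M3R-expressing HEK293 line, RGS4 induced by doxycycline | probe or stimulus = carbachol at ECmax as muscarinic agonist stimulus | timing = dye loading 30 min 37 °C, buffer rest 30 min RT | signal = calcium dye Fluo4 fluorescence | evaluation = B score from integrated fluorescence ratio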
MrgX1 ag: agonists of human MrgX1 receptor, primary screen, HEK293 cells, Fluo-4 calcium flux. AID 588627, 2011. 310,000 compounds, 0.44% hits. B-score at 10 µM. Fluo-4 calcium fluorescence, agonist mode; stronger effect = higher value. Mas-related G-protein coupled receptor member X1 (Homo sapiens), Q96LB2;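 active = calcium response B-score plate-corrected fluorescence ratio at least 3 library SD, with starting fluorescence B-score inside 5 SD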
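times = overnight plating, then 30 min 37 °C plus 30 min room-temperature dye loading | assay system = stable human MrgX1 HEK293 cell line | input = fifteen thousand cells per well | signal = kinetic calcium dye fluorescence, Fluo-4 NW | dosing = compound delivered in addition one of three | read-out = B-scored fluorescence response ratio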
MrgX1 ant reconf: MrgX1 receptor antagonists, duplicate retest, confirmation, HEK293 cells, Fluo-4 calcium flux; remaining BAM8-22 calcium response % of control (stronger effect = lower value), % at 10 µM; 2,300 compounds, 19% hits; shares compounds with MrgX1 antagonist; BAM8-22 calcium flux; stronger effect = lower value;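 active = remaining agonist calcium response no higher than 100% minus 3 SD of agonist-only control wells, with starting fluorescence near control levels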;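 note: agonist BAM8-22 given at a near maximal EC90 to ECmax level; peak minus minimum fluorescence divided by baseline after agonist addition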
HEK293 Ca flux: nonspecific calcium signal in parental HEK293, confirmation, counter-screen for MrgX1 antagonist project, parental HEK293 cells, Fluo-4 calcium flux; shares compounds with MrgX1 antagonist; Fluo-4 calcium fluorescence, FDSS; fluorescence ratio F(max-min)/F0 at 10 µM; 4,000 compounds, 2% hits;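 active = duplicate-averaged calcium fluorescence ratio at least three times the standard deviation of buffer wells, a nonspecific response in parental cells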
HEK293 Ca counter: calcium response in parental HEK293 cells, primary screen, counter-screen for MrgX1 allosteric activator project, cell-based, Fluo-4 calcium flux, duplicate; shares compounds with MrgX1 antagonist; Fluo-4 fluorescence ratio; stronger effect = higher value; fluorescence ratio F(max-min)/F0 at 10 µM; 4,000 compounds, 0.4% hits; AID 624114, 2012;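 active = calcium fluorescence ratio, averaged over duplicates, at least 3 SD of the buffer-well ratio, meaning a nonspecific response in receptor-free cells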;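 note: untransfected parental HEK293 lacking MrgX1 used as counterscreen for MrgX1 allosteric activators; fluorescence change taken during the second addition on a kinetic imager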
HEK293 Ca cntr2: calcium response in parental HEK293 cells, primary screen, counter-screen for MrgX1 agonist project, cell-based, Fluo-4 calcium flux, duplicate, agonist mode; shares compounds with MrgX1 antagonist; Fluo-4 calcium fluorescence (FDSS); stronger effect = higher value; fluorescence ratio F(max-min)/F0 at 10 µM; 4,000 compounds, 8.7% hits; AID 624115, 2012;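 active = calcium fluorescence ratio at least three times the spread of buffer wells, meaning a non-specific response in parental cells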
An asterisk follows results filed as active; i = inactive; · = no result shown. This is a sample that favours compounds with a hit; in the whole collection about 3.5% have one here.

SMILES | RGS4 block | MrgX1 antagonist | MrgX1 PAM | RGS4 act | MrgX1 ag | MrgX1 ant reconf | HEK293 Ca flux | HEK293 Ca counter | HEK293 Ca cntr2
Cc1ccc(-c2csc3ncnc(N4CCN(c5ccccc5O)CC4)c23)cc1 | i | i | i | i | i | · | · | · | ·
O=C(NCC1CCN(Cc2cccc(Cl)c2)CC1)Nc1ccccc1Cl | i | -5.7* | i | i | i | i | i | i | i
Cn1c2ccc(F)cc2c2nnc(SCCN3CCCCC3)nc21 | i | · | · | i | · | · | · | · | ·
COc1cc(NC(=O)CCCNC(=O)Cn2cnc3sc(C)c(C)c3c2=O)cc(OC)c1OC | i | i | i | i | i | · | · | · | ·
O=C(Nc1ccccc1Cl)Nc1ccnn1C1CCN(C(=O)CCN2CCCO2)CC1 | i | i | i | i | i | · | · | · | ·
CCCC(C)NC(C)C(=O)NC1CCCC1 (stereo unspecified) | i | -5* | i | i | i | i | i | i | i
CCOC(=O)c1ccc(NC(=O)c2ccc(C)c(S(=O)(=O)N3CCOCC3)c2)cc1 | i | -11* | i | i | i | 21%* | i | i | i
Cc1ccc(N2CCC(N3CCN(C)C(CCO)C3)CC2)cc1 (stereo unspecified) | i | -5* | i | i | i | i | i | i | i
CCN1CCN(c2cc(SC(C)C)nc(-c3ccc(OC)cc3)n2)CC1 | i | · | · | i | · | · | · | · | ·
COc1ccccc1C(=O)NCCC(=O)Nc1ccc(OC(F)(F)F)cc1 | i | i | i | i | i | · | · | · | ·
Cc1cc(=O)[nH]c2ccc(S(=O)(=O)N3CCOCC3)cc12 | i | i | i | i | i | · | · | · | ·
O=C(Nc1ccc2c(c1)OCO2)N1CCN(c2ccc(F)cc2)CC1 | i | -4.7* | i | i | i | 83%* | i | i | i
Cc1ccc(C(=O)NCc2ccccn2)cc1Cl | i | i | i | i | i | · | · | · | ·
CC1(C)C2CCC(C2)C1(C)NC(=O)CN1CCOCC1 (stereo unspecified) | · | -10* | i | · | i | i | i | i | i
Cc1ccc(C(=O)NCC(=O)N2CCC(Cc3ccccc3)CC2)cc1 | i | i | i | i | i | · | · | · | ·
Cn1cccc1-c1nc2ccccc2n1Cc1ccccc1 | i | -4.9* | i | i | i | i | i | i | i
CCCCN(C(=O)C1CCCO1)c1c(N)n(CC(C)C)c(=O)[nH]c1=O (stereo unspecified) | i | i | i | i | i | · | · | · | ·
COc1ccc(-c2nc(C3CCCCC3)c3cc(OC)ccc3n2)cc1 | i | -5* | i | i | i | i | i | i | i
Cc1ccccc1CN1CCN(S(=O)(=O)c2cccc3nsnc23)CC1 | i | -11* | i | i | i | i | i | i | i
COc1cccc(C2=CC(c3ccccc3)n3nnnc3N2)c1 (stereo unspecified) | i | -5.6* | i | i | i | i | i | i | i
Cc1nn(-c2ccccc2)nc1C(=O)Nc1ccc2c(c1)OCCO2 | i | -12* | i | i | i | i | i | i | i
COc1ccc(-n2cccc2C=O)cc1 | i | i | i | i | i | · | · | · | ·
COc1ccc(OC)c(NC(=O)Nc2cccc3ccccc23)c1 | i | -4.6* | i | i | i | i | i | i | i
N#Cc1c(C(F)(F)F)cc(-c2ccco2)nc1SCc1ccccn1 | i | -4.7* | i | i | i | i | i | i | i
COC(=O)COc1cccc2c(=O)n(CC(=O)N3CCCc4ccccc43)ccc12 | i | -8.9* | i | i | i | i | i | i | i
SMILES | RGS4 block | MrgX1 antagonist | MrgX1 PAM | RGS4 act | MrgX1 ag | MrgX1 ant reconf | HEK293 Ca flux | HEK293 Ca counter | HEK293 Ca cntr2
O=C(/C=C/NNC(=O)c1ccc(Br)cc1)c1ccccc1 | i | i | i | i | i | · | · | · | ·
Cc1ccc(NC(=O)c2ccc3ncsc3c2)cc1S(=O)(=O)N(C)C | i | -5.4* | i | i | i | i | i | i | i
CCCn1c(C(C)NS(=O)(=O)c2ccccc2)n[nH]c1=S (stereo unspecified) | i | i | i | i | i | · | · | · | ·
CCN(CC)c1ccc(N=Cc2ccc(N(CC)CC)cc2O)cc1 | i | -8.2* | i | i | i | i | 0.24* | i | 46*
CCOC(=O)CSc1n[nH]c(-c2cccnc2)n1 | i | -7* | i | i | i | i | i | i | i
Cc1ccccc1NC(=O)C1CCCN(S(=O)(=O)c2cnc[nH]2)C1 (stereo unspecified) | i | i | i | i | i | · | · | · | ·
CC1(C)Cc2nc(N3CCOCC3)c(C#N)cc2CO1 | i | -6.1* | i | i | i | i | i | i | i
CC12C(=O)N(c3ccccn3)C(=O)C1C1C=CC2C1 (stereo unspecified) | i | -5* | i | i | i | i | i | i | i
CN(C)S(=O)(=O)c1cccc(NC(=O)c2ccc(S(=O)(=O)N3CCCCC3)cc2)c1 | i | i | i | i | i | · | · | · | ·
Cc1ccc2c(c1)[nH]c1c(=O)n(Cc3ccco3)cnc12 | i | i | i | i | i | · | · | · | ·
CCN(c1cccc(C)c1)S(=O)(=O)c1cc2c3c(c1)CCN3C(=O)CC2 | i | -11* | i | i | i | 77%* | i | i | i
CNc1cc(C)c(C#N)c2nc3ccccc3n12 | i | i | i | i | i | · | · | · | ·
CC(=Nc1ccccc1C)C1=C(O)CSC1=O | i | -5.4* | i | i | i | i | i | i | i
